Reference: ChEMBL document CHEMBL5674889, “Enhanced JunD/RSK3 signalling due to loss of BRD4/FOXD3/miR-548d-3p axis determines BET inhibition resistance” (2020)
The source made the active and inactive calls. No cut-off for these calls is given here.

How the values were obtained:
BT-549 [1] = assay: Antiproliferative activity in human RPS6KA2-knockdown BT-549 cells assessed as inhibited cell growth at 1 uM for 48 hrs by CCK-8 assay; format: functional, cell-based
MDA-MB-231 [2] = assay: Induction of apoptosis in human MDA-MB-231 cells expressing vector control assessed as late apoptotic cells at 1 uM by Annexin V-FITC flow cytometric analysis (reference value: 2.4%); format: functional
How it was run: (§1)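 Stable clones (vector, RSK3-overexpressing or RPS6KA2-knockdown) treated ± JQ1 1 μM. Cells washed twice in PBS, resuspended at 1 × 10^6 cells/ml in binding buffer, stained with Annexin V-FITC and propidium iodide for 10 min at room temperature in the dark, then read by flow cytometry. Three independent experiments; one-way ANOVA.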

MDA-MB-231 [3] = assay: Antitumor activity against human MDA-MB-231 cells xenografted in BALB/c nude mouse model assessed as reduction of tumor weight in the presence of osimertinib at 35 mg/kg/day, sc administered every 2 days for 30 days; format: functional, organism-based; conditions: time 30.0 day
How it was run: (§2)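 MDA-MB-231 xenografts used 1 × 10^6 cells injected subcutaneously into female BALB/c nude mice (4–6 weeks). Animals were split into four groups (n = 7) at ~100 mm3: vehicle, osimertinib 10 mg/kg, 35 mg/kg agent, or the combination, each given every 2 days. Volume was measured by calliper as length × width²/2; tumours were weighed at end.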

BT-549 [4] = assay: Effect on induction of RPS6KA2 transcription in human BT-549 cells assessed as enhanced luciferase activity at 1 uM for 6 hrs by Luciferase reporter assay; format: functional, cell-based
How it was run: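 Control or JunD-shRNA BLBC cells were transfected with the RPS6KA2 enhancer luciferase reporter (FuGene 6, 24 h) and then treated with DMSO or JQ1 1 μM for 6 h. Dual-luciferase read-out given as fold induction over vector control. Three experiments in triplicate.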

BT-549 [5] = assay: Effect on human BT-549 cells assessed as RSK3 […] expression at 1 uM for 24 hrs by Western blot analysis; format: functional, cell-based
BT-549 [6] = assay: Induction of apoptosis in human BT-549 cells at 1 uM by FACS assay; format: functional, cell-based; how it was run: as §1
BT-549 [7] = assay: Effect on human BT-549 cells assessed as RSK3 protein expression at 1 uM for 24 hrs by Western blot analysis; format: functional, cell-based
How it was run: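 Western blot for RSK3 in MDA-MB-231 and BT549 cells treated with DMSO or 1 μM for 0, 12 and 24 h. Antibody used at 1:1000.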

BT-549 [8] = assay: Effect on human BRD4-knockdown BT-549 assessed as decreased luciferase activity at 1 uM for 6 hrs by Luciferase reporter assay; format: functional, cell-based
BT-549 [9] = assay: Antiproliferative activity in human JUND-overexpressing BT-549 cells assessed as tumor sphere formation at 1 uM by Tumor sphere assay; format: functional, cell-based
MDA-MB-231 [10] = assay: Antiproliferative activity in human RPS6KA2 expressed in JUND knock-down MDA-MB-231 cells assessed as inhibition of cell growth at 1 uM by CCK-8 assay; format: functional, cell-based
MDA-MB-231 [11] = assay: Induction of apoptosis in human RPS6KA2-knockdown MDA-MB-231 cells at 1 uM by FACS assay; format: functional, cell-based; how it was run: as §1
[12] = molecular target: T1, Transcription factor JunD (Homo sapiens) (UniProt P17535); assay: Binding affinity to JunD in human MDA-MB-231 cells assessed RPS6KA2 expression at 1 uM for 24 hrs by ChIP analysis; format: cell-based
T1 sequence (whole entry): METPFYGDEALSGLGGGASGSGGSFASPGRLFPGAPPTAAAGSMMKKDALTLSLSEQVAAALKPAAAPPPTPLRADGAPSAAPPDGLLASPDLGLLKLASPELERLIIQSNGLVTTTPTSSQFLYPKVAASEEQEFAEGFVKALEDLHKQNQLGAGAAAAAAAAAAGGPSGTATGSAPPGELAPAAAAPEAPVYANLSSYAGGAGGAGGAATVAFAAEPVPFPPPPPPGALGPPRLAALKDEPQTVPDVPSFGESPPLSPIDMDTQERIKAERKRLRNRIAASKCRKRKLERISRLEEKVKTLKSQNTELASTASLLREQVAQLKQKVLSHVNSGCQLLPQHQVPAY

MDA-MB-231 [13] = assay: Antitumor activity against human MDA-MB-231 cells xenografted in BALB/c nude mouse model assessed as reduction of tumor size in the presence of osimertinib at 35 mg/kg/day, sc administered every 2 days for 30 days; format: functional, organism-based; conditions: time 30.0 day; how it was run: as §2
BT-549 [14] = assay: Effect on human JUND-overexpressing BT-549 cells assessed as RSK3 protein expression at 1 uM by Western blot analysis; format: functional, cell-based
How it was run: (§3)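 RSK3 and JunD were probed by western blot in JUND-knockdown or JUND-overexpressing stable clones and their controls, all selected with puromycin 1.0 μg/ml. Antibodies used at 1:1000.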

MDA-MB-231 [15] = assay: Downregulation of miR-548d-3p expression in human MDA-MB-231 cells at 1 uM by real-time PCR analysis; format: functional, cell-based
BT-549 [16] = assay: Downregulation of miR-548d-3p expression in human BT-549 cells at 1 uM by real-time PCR analysis; format: functional, cell-based
BT-549 [17] = assay: Effect on human JUND-knockdown BT-549 cells assessed as reduction of RSK3 protein expression at 1 uM by Western blot analysis; format: functional, cell-based; how it was run: as §3
MDA-MB-231 [18] = assay: Induction of apoptosis in human MDA-MB-231 cells over expressing RSK3 assessed as necrotic cells at 1 uM by Annexin V-FITC flow cytometric analysis (reference value: 3.51%); format: functional; how it was run: as §1
BT-549 [19] = assay: Antiproliferative activity in human BT-549 cells assessed as inhibition of cell growth at 1 uM by CCK-8 assay; format: functional, cell-based
MCF7 = assay: Antiproliferative activity in human FOXD3-overexpressing MCF7 cells assessed as cell growth at 1 uM by CCK-8 assay; format: functional, cell-based
BT-549 [20] = assay: Antiproliferative activity in human JunD-overexpressing BT-549 cells assessed as cell growth in the presence of osimertinib at 1 uM by CCK-8 assay; format: functional, cell-based
BT-549 [21] = assay: Antiproliferative activity in human RPS6KA2-knockdown BT-549 cells assessed as cell viability at 1 uM for 48 hrs by CellTiter-Glo luminescent cell viability assay; format: functional, cell-based
How it was run: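 CellTiter-Glo viability: stable overexpressing or shRNA clones (puromycin 1.0 μg/ml selection) seeded 3000 cells/well, adhered overnight, then exposed to 1 μM for 48 h. Luminescence is background-subtracted and normalised to DMSO-treated control. Triplicates, mean ± SD, one-way ANOVA. MDA-MB-231 cells are kept in DMEM and BT549 in RPMI-1640, each with 10% FBS.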

MDA-MB-231 [22] = assay: Antiproliferative activity in human JUND-overexpressing MDA-MB-231 cells assessed as cell viability at 1 uM by CellTiter-Glo luminescent cell viability assay; format: functional, cell-based
How it was run: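 Stable JUND-knockdown (shRNA, puromycin 1.0 μg/ml selection) or JUND-overexpressing clones and vector controls, seeded 3000 cells/well and adhered overnight, then given DMSO or JQ1 (1 μM) for 48 h. Read-out CellTiter-Glo luminescence normalized to DMSO control; triplicates, mean ± SD, one-way ANOVA.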

BT-549 [23] = assay: Effect on human RPS6KA2-knockdown BT-549 cells assessed as RSK3 protein expression at 1 uM by Western blot analysis; format: functional, cell-based
MDA-MB-231 [24] = assay: Induction of apoptosis in human MDA-MB-231 cells at 1 uM by FACS assay; format: functional, cell-based; how it was run: as §1

With Cc1sc2c(c1C)C(c1ccc(Cl)cc1)=N[C@@H](CC(=O)OC(C)(C)C)c1nnc(C)n1-2 the Activity (BT-549 [1]) was “Active”, the Activity (MDA-MB-231 [2]) was 5.48% and the Activity (MDA-MB-231 [3]) was “Active”. For the same compound, the Activity (BT-549 [4]) was “Active”, the Activity (BT-549 [5]) was “Active” and the Activity (BT-549 [6]) was “Active”. The Activity (BT-549 [7]) was “Active”, the Activity (BT-549 [8]) was “Active” and the Activity (BT-549 [9]) was “Active”. For the same compound, the Activity (MDA-MB-231 [10]) was “Active”, the Activity (MDA-MB-231 [11]) was “Active” and the Activity [12] was “Active”. For the same compound, the Activity (MDA-MB-231 [13]) was “Active”, the Activity (BT-549 [14]) was “Active” and the Activity (MDA-MB-231 [15]) was “Active”. The Activity (BT-549 [16]) was “Active”, the Activity (BT-549 [17]) was “Active” and the Activity (MDA-MB-231 [18]) was 1.67%. For the same compound, the Activity (BT-549 [19]) was “Active”, the Activity (MCF7) was “Active” and the Activity (BT-549 [20]) was “Active”. For the same compound, the Activity (BT-549 [21]) was “Active”, the Activity (MDA-MB-231 [22]) was “Active” and the Activity (BT-549 [23]) was “Active”. For the same compound, the Activity (MDA-MB-231 [24]) was “Active”.
